Drawing on ChEMBL document CHEMBL4425160, “DABCO-catalyzed one-pot three component synthesis of dihydropyrano[3,2-c]chromene substituted quinazolines and their evaluation towards anticancer activity” (Bioorg Med Chem Lett, 2016), this text covers IC50 and inhibition of growth for seven compounds.

Experiment [1] relates to MDA-MB-231. Description: Cytotoxicity against human MDA-MB-231 cells assessed as cell growth inhibition after 48 hrs by MTT assay. The experiment is classed as functional, cell-based. Particulars: MDA-MB-231, 48 h. Put shortly:
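Cells counted by trypan blue exclusion, seeded at 1×10^4 per well in DMEM with 10% FBS, and left 24 h. They were then exposed to a concentration series for 48 h at 37°C. Serum-free medium with MTT was added for 4 h, formazan was dissolved in DMSO, and A570 was read minus A690. IC50 was read from the 50% viability point versus DMSO+DMEM controls.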
For orientation: Formazan colour is commonly taken as a measure of viable cells.

Experiment [2] concerns MDA-MB-231. The experiment in a line: Cytotoxicity against human MDA-MB-231 cells assessed as cell growth inhibition at 100 uM after 48 hrs by MTT assay. It is filed as functional. Particulars: MDA-MB-231, 48 h, read-out: GI. The procedure, abridged: (§1)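 MTT growth assay. 1×10^4 cells were seeded in DMEM with 10% FBS and incubated 24 h. Each compound was then applied at the stated single concentration for 48 h at 37°C, followed by MTT for 4 h. Formazan was solubilized in DMSO and absorbance read at 570 nm with 690 nm background subtraction. Inhibition is relative to control cells given DMSO+DMEM.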

Experiment [3] relates to MDA-MB-231. The experiment in a line: Cytotoxicity against human MDA-MB-231 cells assessed as cell growth inhibition at 50 uM after 48 hrs by MTT assay. Particulars: MDA-MB-231, 48 h, read-out: GI. The experiment is classed as functional. The procedure, abridged:
as §1

The term IC50 denotes the point on the concentration scale where inhibition reaches its midpoint. On to `CCOC(=O)C1=C(N)Oc2c(c(=O)oc3cc(OC)c(Cl)cc23)C1c1nc(OCc2ccccc2)c2ccccc2n1` (centres undefined), for which, in the experiment on MDA-MB-231 [1], the IC50 was > 100 µM.

On to `CCOC(=O)C1=C(N)Oc2c(c(=O)oc3c(Cl)cc(Cl)cc23)C1c1nc(OCc2ccccc2)c2ccccc2n1` (centres undefined), for which the concentration for half-maximal inhibition (IC50) in the experiment on MDA-MB-231 [1] is > 100 µM.

`CCOC(=O)C1=C(N)Oc2c(c(=O)oc3ccccc23)C1c1nc(OCc2ccccc2)c2ccccc2n1` (centres undefined): in the experiment on MDA-MB-231 [1], the IC50 was > 100 µM.

As for `CCOC(=O)C1=C(N)Oc2c(c(=O)oc3cc(OC)ccc23)C1c1nc(OCc2ccccc2)c2ccccc2n1` (centres undefined), the IC50 with MDA-MB-231 [1] was > 100 µM.

For `CCOC(=O)C1=C(N)Oc2c(c(=O)oc3c(Br)cc(Cl)cc23)C1c1nc(OCc2ccccc2)c2ccccc2n1` (centres undefined), the inhibition of growth at 100 µM in the experiment on MDA-MB-231 [2] is > 95%. For the same compound, in the experiment with MDA-MB-231 [1], the IC50 was found to be 28.3 µM. Further, the inhibition of growth at 50 µM in the experiment on MDA-MB-231 [3] amounted to 80%.

Take `CCOC(=O)C1=C(N)Oc2c(c(=O)oc3cc(C)c(C)cc23)C1c1nc(OCc2ccccc2)c2ccccc2n1` (centres undefined): in the experiment with MDA-MB-231 [1], the IC50 is > 100 µM.

As to `CCOC(=O)C1=C(N)Oc2c(c(=O)oc3ccc(F)cc23)C1c1nc(OCc2ccccc2)c2ccccc2n1` (centres undefined), in the experiment with MDA-MB-231 [1], the half-maximal inhibitory concentration (IC50) is > 100 µM.
